In brackets after ≈: the same amount, converted by molar mass. Blank lines part the entries; values can stand above or below the compound they belong to. Activity calls are given as the source filed them. The calls are words filed in the database; no cut-off is given here.
Tests used:
Human alphaherpesvirus 1 [1] = experiment: Antiviral activity against Herpes simplex virus 1 assessed as plaque reduction at 1.71 x 10^-5 M by cell-based assay relative to vidarabine; type: functional
Method in brief: (§1)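 HSV-1 plaque-reduction assay by the Hsiung–Melnick procedure. Challenge was 125-300 plaque-forming units. An ara-A control was run alongside each sample at the same molar concentration with an identical virus challenge. Data were confirmed by duplicate assay (±10%).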

[2] = Aqueous solubility of the compound at pH 7; type: physicochemical
Adenosine deaminase = target: T1, Adenosine deaminase (Bos taurus, UniProt P56658); experiment: Activity of calf mucosal adenosine deaminase assessed as enzyme-mediated drug metabolism by liquid chromatographic analysis; type: ADME; details: cattle
T1 sequence (P56658 whole entry): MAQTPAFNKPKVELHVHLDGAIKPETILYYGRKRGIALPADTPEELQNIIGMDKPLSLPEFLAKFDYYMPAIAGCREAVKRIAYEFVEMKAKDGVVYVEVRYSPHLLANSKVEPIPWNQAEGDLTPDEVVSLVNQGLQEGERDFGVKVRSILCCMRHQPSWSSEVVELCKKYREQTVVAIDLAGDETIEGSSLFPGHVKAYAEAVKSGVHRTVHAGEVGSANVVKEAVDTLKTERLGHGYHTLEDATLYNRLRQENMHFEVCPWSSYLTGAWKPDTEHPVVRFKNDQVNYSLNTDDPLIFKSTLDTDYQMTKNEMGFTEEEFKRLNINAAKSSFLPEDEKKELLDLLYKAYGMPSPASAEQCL
Method in brief: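 Drug exposed to the deaminase, with enzyme level also raised 10- and 100-fold. Reaction mixtures analysed by reverse-phase C18 LC (aqueous acetonitrile eluent, 254-nm UV detection) for unchanged substrate.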

Human alphaherpesvirus 1 [3] = experiment: Antiviral activity against Herpes simplex virus 1 assessed as plaque reduction at 0.53 x 10^-5 M by cell-based assay relative to vidarabine; type: functional; method in brief: as §1
Human alphaherpesvirus 1 [4] = experiment: Antiviral activity against Herpes simplex virus 1 assessed as plaque reduction at 0.53 x 10^-5 M by cell-based assay relative to control; type: functional; details: Human alphaherpesvirus 1, read-out: INH; method in brief: as §1
Human alphaherpesvirus 1 [5] = experiment: Antiviral activity against Herpes simplex virus 1 assessed as plaque reduction at 0.18 x 10^-5 M by cell-based assay relative to vidarabine; type: functional; method in brief: as §1
Human alphaherpesvirus 1 [6] = experiment: Antiviral activity against Herpes simplex virus 1 assessed as plaque reduction at 1.75 x 10^-5 M by cell-based assay relative to vidarabine; type: functional; method in brief: as §1
Human alphaherpesvirus 1 [7] = experiment: Antiviral activity against Herpes simplex virus 1 assessed as plaque reduction at 0.18 x 10^-5 M by cell-based assay relative to control; type: functional; method in brief: as §1
Human alphaherpesvirus 1 [8] = experiment: Antiviral activity against Herpes simplex virus 1 assessed as plaque reduction at 1.75 x 10^-5 M by cell-based assay relative to control; type: functional; method in brief: as §1
Human alphaherpesvirus 1 [9] = experiment: Antiviral activity against Herpes simplex virus 1 assessed as plaque reduction at 0.54 x 10^-5 M by cell-based assay relative to vidarabine; type: functional; method in brief: as §1
Human alphaherpesvirus 1 [10] = experiment: Antiviral activity against Herpes simplex virus 1 assessed as plaque reduction at 0.17 x 10^-5 M by cell-based assay relative to control; type: functional; method in brief: as §1
Human alphaherpesvirus 1 [11] = experiment: Antiviral activity against Herpes simplex virus 1 assessed as plaque reduction at 0.17 x 10^-5 M by cell-based assay relative to vidarabine; type: functional; method in brief: as §1
Human alphaherpesvirus 2 [12] = experiment: Antiviral activity against Herpes simplex virus 2 Magill infected in guinea pig assessed as prevention of death at 10% compound concentration treated intravaginally bid for 4 days measured on day 16 post-infection; type: functional, organism-based
Method in brief: (§2)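 Animals were infected intravaginally with 1 × 10^2.82 PFU in 0.1 mL. Drug ointments were given intravaginally starting 4 h postinfection, then twice daily for 4 days, filling the vagina. Clinical signs were scored as animals positive/infected. Cure meant no symptoms, or symptoms healed by day 16 postinfection; it was reported as cured/infected.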

Human alphaherpesvirus 2 [13] = experiment: Antiviral activity against Herpes simplex virus 2 Magill infected in guinea pig assessed as prevention of paralysis at 10% compound concentration treated intravaginally bid for 4 days measured on day 16 post-infection; type: functional, organism-based; method in brief: as §2
Human alphaherpesvirus 2 [14] = experiment: Antiviral activity against Herpes simplex virus 2 Magill infected in guinea pig assessed as prevention of vesiculation of labia and vulva at 10% compound concentration treated intravaginally bid for 4 days measured on day 16 post-infection; type: functional, organism-based; method in brief: as §2
Human alphaherpesvirus 2 [15] = experiment: Antiviral activity against Herpes simplex virus 2 Magill infected in guinea pig assessed as cured animal at 10% compound concentration treated intravaginally bid for 4 days measured on day 16 post-infection; type: functional, organism-based; method in brief: as §2
Human alphaherpesvirus 2 [16] = experiment: Antiviral activity against Herpes simplex virus 2 Magill infected in guinea pig assessed as prevention of inflammation at 10% compound concentration treated intravaginally bid for 4 days measured on day 16 post-infection; type: functional, organism-based; method in brief: as §2
Human alphaherpesvirus 2 [17] = experiment: Antiviral activity against Herpes simplex virus 2 Magill infected in guinea pig assessed as prevention of vaginal discharge at 10% compound concentration treated intravaginally bid for 4 days measured on day 16 post-infection; type: functional, organism-based; method in brief: as §2
Human alphaherpesvirus 2 [18] = experiment: Antiviral activity against Herpes simplex virus 2 Magill infected in guinea pig assessed as prevention of death at 3% compound concentration treated intravaginally bid for 4 days measured on day 16 post-infection; type: functional, organism-based; method in brief: as §2
Human alphaherpesvirus 2 [19] = experiment: Antiviral activity against Herpes simplex virus 2 Magill infected in guinea pig assessed as prevention of paralysis at 3% compound concentration treated intravaginally bid for 4 days measured on day 16 post-infection; type: functional, organism-based; method in brief: as §2
Human alphaherpesvirus 2 [20] = experiment: Antiviral activity against Herpes simplex virus 2 Magill infected in guinea pig assessed as prevention of vulvo-vaginal swelling at 3% compound concentration treated intravaginally bid for 4 days measured on day 16 post-infection; type: functional, organism-based; method in brief: as §2
Cavia porcellus [21] = organism: Cavia porcellus; experiment: Toxicity in albino guinea pig assessed as death at 3% compound concentration treated intravaginally bid for 4 days; type: organism-based; details: in vivo, other, 96 h
Method in brief: (§3)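 Uninfected control animals received drug ointment intravaginally (topical), twice daily for 4 days, in an amount enough to fill the vagina.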

Cavia porcellus [22] = organism: Cavia porcellus; experiment: Toxicity in albino guinea pig assessed as development of erythema at 3% compound concentration treated intravaginally bid for 4 days; type: organism-based; details: in vivo, other, 96 h; method in brief: as §3
Human alphaherpesvirus 1 [23] = experiment: Antiviral activity against Herpes simplex virus 1 assessed as plaque reduction at 1.83 x 10^-5 M by cell-based assay relative to control; type: functional; method in brief: as §1
Human alphaherpesvirus 1 [24] = experiment: Antiviral activity against Herpes simplex virus 1 assessed as plaque reduction at 1.83 x 10^-5 M by cell-based assay relative to vidarabine; type: functional; details: Human alphaherpesvirus 1, read-out: INH; method in brief: as §1
Human alphaherpesvirus 2 [25] = experiment: Antiviral activity against Herpes simplex virus 2 Magill infected in guinea pig assessed as prevention of vaginal discharge at 3% compound concentration treated intravaginally bid for 4 days measured on day 16 post-infection; type: functional, organism-based; method in brief: as §2
Human alphaherpesvirus 2 [26] = experiment: Antiviral activity against Herpes simplex virus 2 Magill infected in guinea pig assessed as prevention of vesiculation of labia and vulva at 3% compound concentration treated intravaginally bid for 4 days measured on day 16 post-infection; type: functional, organism-based; method in brief: as §2
Human alphaherpesvirus 2 [27] = experiment: Antiviral activity against Herpes simplex virus 2 Magill infected in guinea pig assessed as prevention of inflammation at 3% compound concentration treated intravaginally bid for 4 days measured on day 16 post-infection; type: functional, organism-based; method in brief: as §2

SMILES: CC(=O)OC[C@H]1O[C@@H](n2cnc3c(N)ncnc32)[C@@H](O)[C@@H]1OC(C)=O
- solubility ([2]; aqueous, read-out: solubility): 4700 µg/mL (≈ 13.4 mM)
- Stability (Adenosine deaminase): Stable
- inhibition at 17.5 µM (Human alphaherpesvirus 1 [6]): 87%
- inhibition at 17.5 µM (Human alphaherpesvirus 1 [8]): 81%
- inhibition at 5.4 µM (Human alphaherpesvirus 1 [9]): 79%

SMILES: CC(=O)O[C@H]1[C@H](O)[C@@H](CO)O[C@H]1n1cnc2c(N)ncnc21
- inhibition at 17.1 µM (Human alphaherpesvirus 1 [1]): 90%
- solubility ([2]; buffer): soluble
- Stability (Adenosine deaminase): Stable
- inhibition at 1.7 µM (Human alphaherpesvirus 1 [10]): 0%
- inhibition at 1.7 µM (Human alphaherpesvirus 1 [11]): 60%

SMILES: Nc1ncnc2c1ncn2[C@@H]1O[C@H](COP(=O)(O)O)[C@@H](O)[C@@H]1O
- Activity (Human alphaherpesvirus 2 [12]): Active
- Activity (Human alphaherpesvirus 2 [13]): Active
- Activity (Human alphaherpesvirus 2 [14]): Active
- Activity (Human alphaherpesvirus 2 [15]): Active
- Activity (Human alphaherpesvirus 2 [16]): Active
- Activity (Human alphaherpesvirus 2 [17]): Active

SMILES: CCC(=O)O[C@H]1[C@H](OC(=O)CC)[C@@H](CO)O[C@H]1n1cnc2c(N)ncnc21
- Activity (Human alphaherpesvirus 2 [18]): Active
- solubility ([2]; aqueous, read-out: solubility): 4500 µg/mL (≈ 11.9 mM)
- Stability (Adenosine deaminase): Stable
- Activity (Human alphaherpesvirus 2 [19]): Active
- Activity (Human alphaherpesvirus 2 [20]): Active
- Activity (Cavia porcellus [21]): Toxic
- inhibition at 1.8 µM (Human alphaherpesvirus 1 [5]): 60%
- Activity (Cavia porcellus [22]): Toxic
- inhibition at 18.3 µM (Human alphaherpesvirus 1 [23]): 15%
- inhibition at 18.3 µM (Human alphaherpesvirus 1 [24]): 90%
- Activity (Human alphaherpesvirus 2 [25]): Active
- Activity (Human alphaherpesvirus 2 [26]): Active
- Activity (Human alphaherpesvirus 2 [27]): Active

Second part, led by results:

- solubility ([2]; aqueous, read-out: solubility): 420 µg/mL (≈ 1.03 mM)
- Stability (Adenosine deaminase): Stable
SMILES: CC(C)C(=O)O[C@H]1[C@H](OC(=O)C(C)C)[C@@H](CO)O[C@H]1n1cnc2c(N)ncnc21
- inhibition at 17.1 µM (Human alphaherpesvirus 1 [1]): 90%
- inhibition at 5.3 µM (Human alphaherpesvirus 1 [3]): 73%
- inhibition at 5.3 µM (Human alphaherpesvirus 1 [4]): 0%

- solubility ([2]; buffer): soluble
- Stability (Adenosine deaminase): Unstable
SMILES: CC(C)C(=O)O[C@H]1[C@H](O)[C@H](n2cnc3c(N)ncnc32)O[C@@H]1CO
- inhibition at 1.8 µM (Human alphaherpesvirus 1 [5]): 60%
- inhibition at 17.5 µM (Human alphaherpesvirus 1 [6]): 90%
- inhibition at 1.8 µM (Human alphaherpesvirus 1 [7]): 26%
- inhibition at 17.5 µM (Human alphaherpesvirus 1 [8]): 99%

- solubility ([2]; aqueous, read-out: solubility): 20 µg/mL (≈ 0.0491 mM)
- Stability (Adenosine deaminase): Stable
SMILES: CC(C)C(=O)OC[C@H]1O[C@@H](n2cnc3c(N)ncnc32)[C@@H](O)[C@@H]1OC(=O)C(C)C
- inhibition at 17.5 µM (Human alphaherpesvirus 1 [6]): 90%
- inhibition at 17.5 µM (Human alphaherpesvirus 1 [8]): 0%

— ChEMBL document CHEMBL3228031, “Prodrugs of 9-(beta-D-arabinofuranosyl)adenine 2. Synthesis and evaluation of a number of 2',3'- and 3',5'-di-O-acyl derivatives” (J Med Chem, 1979)
